ChEMBL document CHEMBL1126891 (J Med Chem, 1993)

Legend:
Human alphaherpesvirus 2 = assay: Inhibitory activity against Herpes simplex virus 2 in vero cells at 100 uM; format: functional; settings: Human alphaherpesvirus 2, Vero
[1] = molecular target: T1, DNA polymerase alpha catalytic subunit (Homo sapiens, UniProt P09884); assay: Percent inhibition of DNA polymerase alpha at 100 uM
T1 sequence (P09884 whole entry): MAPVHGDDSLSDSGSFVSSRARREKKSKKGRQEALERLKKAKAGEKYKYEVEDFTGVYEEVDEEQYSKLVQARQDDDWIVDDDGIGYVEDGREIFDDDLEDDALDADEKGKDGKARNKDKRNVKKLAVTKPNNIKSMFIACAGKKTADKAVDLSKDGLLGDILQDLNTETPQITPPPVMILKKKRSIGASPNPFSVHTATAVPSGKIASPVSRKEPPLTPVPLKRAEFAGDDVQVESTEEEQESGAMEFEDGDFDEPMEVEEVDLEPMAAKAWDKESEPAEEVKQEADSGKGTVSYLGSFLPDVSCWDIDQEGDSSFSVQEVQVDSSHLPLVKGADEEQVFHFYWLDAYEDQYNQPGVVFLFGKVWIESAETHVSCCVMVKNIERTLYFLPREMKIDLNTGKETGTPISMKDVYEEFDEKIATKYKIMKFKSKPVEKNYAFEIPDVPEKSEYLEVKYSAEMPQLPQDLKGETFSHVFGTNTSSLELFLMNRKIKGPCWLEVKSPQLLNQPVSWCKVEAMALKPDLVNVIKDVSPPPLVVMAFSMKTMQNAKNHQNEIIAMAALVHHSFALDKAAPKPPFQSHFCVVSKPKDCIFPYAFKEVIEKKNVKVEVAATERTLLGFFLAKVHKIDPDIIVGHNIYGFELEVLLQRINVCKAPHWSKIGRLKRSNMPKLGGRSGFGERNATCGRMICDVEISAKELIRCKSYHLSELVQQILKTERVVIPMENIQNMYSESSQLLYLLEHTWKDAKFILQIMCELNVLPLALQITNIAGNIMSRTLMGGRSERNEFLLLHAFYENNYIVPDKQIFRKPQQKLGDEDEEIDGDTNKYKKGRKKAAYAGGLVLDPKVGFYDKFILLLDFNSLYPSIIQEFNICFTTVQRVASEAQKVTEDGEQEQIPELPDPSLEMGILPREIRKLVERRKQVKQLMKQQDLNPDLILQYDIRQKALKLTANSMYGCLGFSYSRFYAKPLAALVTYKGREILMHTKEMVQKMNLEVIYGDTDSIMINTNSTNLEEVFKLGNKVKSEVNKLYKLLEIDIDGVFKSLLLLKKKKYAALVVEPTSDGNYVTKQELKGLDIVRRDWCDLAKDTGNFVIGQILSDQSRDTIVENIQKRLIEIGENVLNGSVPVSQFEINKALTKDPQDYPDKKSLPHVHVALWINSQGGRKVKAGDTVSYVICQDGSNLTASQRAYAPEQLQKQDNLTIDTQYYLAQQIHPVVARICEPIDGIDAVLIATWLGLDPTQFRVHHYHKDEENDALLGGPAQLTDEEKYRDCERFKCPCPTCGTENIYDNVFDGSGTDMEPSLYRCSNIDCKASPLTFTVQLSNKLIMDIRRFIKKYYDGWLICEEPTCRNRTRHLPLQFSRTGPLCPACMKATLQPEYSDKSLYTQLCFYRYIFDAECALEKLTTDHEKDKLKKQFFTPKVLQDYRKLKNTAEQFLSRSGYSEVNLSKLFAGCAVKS

MRC5 [2] = assay: Inhibitory concentration against VZV in MRC5 cells; format: functional, cell-based; settings: Homo sapiens
MRC5 [3] = assay: Inhibitory concentration against human cytomegalovirus (HCMV1) in MRC5 cells; format: functional, cell-based
Vero [4] = assay: Cytotoxicity against vero cells; format: cell-based; settings: Chlorocebus sabaeus
Vero [5] = assay: Inhibitory concentration against HSV-1 in vero cells; format: functional, cell-based; settings: Chlorocebus sabaeus
Vero [6] = assay: Inhibitory concentration against HSV-2 in vero cells; format: functional, cell-based; settings: Chlorocebus sabaeus
Method in brief: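 HSV-2 plaque reduction assay in Vero cells; the value is reported as IC50 in µM.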

[7] = molecular target: T1, DNA polymerase alpha catalytic subunit; assay: Effective concentration against DNA polymerase alpha; format: single protein
Method in brief: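 DNA polymerase α enzyme assay using activated calf thymus DNA as template, with no NaCl or KCl added.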

[8] = Toxicity observed in vero cells; format: cell-based; settings: Chlorocebus sabaeus
Nucleic Acid = assay: Effective concentration against DNA polymerase of Herpes simplex virus 2 (HSV-2); format: nucleic-acid assay, Human alphaherpesvirus 2

**Q.** With `C[C@@]1(CO)[C@H](O)CC[C@]2(C)C3=C[C@H](O)[C@H](CO)C[C@@H]3CC[C@@H]12` as the molecule, how does the inhibition at 100 µM (Human alphaherpesvirus 2) read?
**A.** 0%

**Q.** With `COc1ccc2c(c1)[C@@]1(C)CCC[C@@](C)(C(=O)O)[C@@H]1CC2` as the molecule, how does the inhibition at 100 µM (Human alphaherpesvirus 2) read?
**A.** 31%

**Q.** And the inhibition [1]?
**A.** 4%

**Q.** Which inhibition at 100 µM (Human alphaherpesvirus 2) does the source give for `C[C@@]1(CO)CCC[C@]2(C)c3cc(O)c(CO)cc3CC[C@@H]12` here?
**A.** 0%

**Q.** With `COc1cc2c(cc1CO)CC[C@H]1[C@](C)(C(=O)O)CCC[C@]21C` as the molecule, how does the inhibition at 100 µM (Human alphaherpesvirus 2) read?
**A.** 13%

**Q.** Which results are given for `C[C@@]1(CO)[C@@H](O)CC[C@@]2(C)c3cc(O)c(CO)cc3CC[C@@H]12`?
**A.** IC50 (MRC5 [2]): > 100 µM; IC50 (MRC5 [3]): > 100 µM; IC50 (Vero [4]): > 500 µM; IC50 (Vero [5]): > 200 µM; IC50 (Vero [6]): > 100 µM

**Q.** For `C[C@@]1(CO)[C@H](O)CC[C@@]2(C)c3cc(O)c(CO)cc3CC[C@@H]12`, which IC50 (MRC5 [2]) is on record?
**A.** > 100 µM

**Q.** What about the IC50 (MRC5 [3]) of the same molecule?
**A.** > 100 µM

**Q.** And the IC50 (Vero [4])?
**A.** > 500 µM

**Q.** And the IC50 (Vero [5])?
**A.** 222 µM

**Q.** What about the IC50 (Vero [6]) of the same molecule?
**A.** > 100 µM

**Q.** Which inhibition at 100 µM (Human alphaherpesvirus 2) does the source give for `COc1ccc2c(c1)[C@@]1(C)CC[C@@H](O)[C@@](C)(CO)[C@@H]1CC2` here?
**A.** 36%

**Q.** For `C[C@@]1(CO)[C@H](O)CC[C@]2(C)c3cc(O)c(CO)cc3CC[C@@H]12`, which EC50 [7] is on record?
**A.** 4 µM

**Q.** And the IC50 (MRC5 [2])?
**A.** > 100 µM

**Q.** What about the IC50 (MRC5 [3]) of the same molecule?
**A.** 76 µM

**Q.** What about the IC50 (Vero [4]) of the same molecule?
**A.** > 500 µM

**Q.** What about the IC50 (Vero [5]) of the same molecule?
**A.** 133 µM

**Q.** And the IC50 (Vero [6])?
**A.** > 100 µM

**Q.** What about the inhibition at 100 µM (Human alphaherpesvirus 2) of the same molecule?
**A.** 90%

**Q.** Which EC50 [7] does the source give for `C[C@@]1(CO)[C@H](O)CC[C@]2(C)c3cc(O)ccc3CC[C@@H]12` here?
**A.** 8 µM

**Q.** What about the inhibition at 100 µM (Human alphaherpesvirus 2) of the same molecule?
**A.** 25%

**Q.** With `COc1cc2c(cc1CO)CC[C@H]1[C@](C)(CO)CCC[C@]21C` as the molecule, how does the inhibition [8] read?
**A.** 100%

**Q.** What about the inhibition [1] of the same molecule?
**A.** 3%

**Q.** For `COc1cc2c(cc1CO)CC[C@H]1[C@](C)(CO)[C@H](O)CC[C@]21C`, which IC50 (MRC5 [2]) is on record?
**A.** > 100 µM

**Q.** And the IC50 (MRC5 [3])?
**A.** > 100 µM

**Q.** What about the IC50 (Vero [4]) of the same molecule?
**A.** > 500 µM

**Q.** And the IC50 (Vero [5])?
**A.** > 100 µM

**Q.** What about the IC50 (Vero [6]) of the same molecule?
**A.** > 100 µM

**Q.** For `C[C@@]1(C(=O)O)CCC[C@]2(C)c3cc(O)c(CO)cc3CC[C@@H]12`, which inhibition at 100 µM (Human alphaherpesvirus 2) is on record?
**A.** 15%

**Q.** With `COC(=O)[C@]1(C)CCC[C@]2(C)c3cc(OC)c(C=O)cc3CC[C@@H]12` as the molecule, how does the inhibition [8] read?
**A.** 100%

**Q.** For `COC(=O)[C@]1(C)CCC[C@]2(C)c3cc(OC)c(CO)cc3CC[C@@H]12`, which inhibition at 100 µM (Human alphaherpesvirus 2) is on record?
**A.** 100%

**Q.** Which EC50 [7] does the source give for `C[C@@]1(CO)[C@@H](O)CC[C@]2(C)c3cc(O)c(CO)cc3CC[C@@H]12` here?
**A.** 7 µM

**Q.** And the IC50 (MRC5 [2])?
**A.** > 100 µM

**Q.** And the IC50 (MRC5 [3])?
**A.** > 100 µM

**Q.** What about the IC50 (Vero [4]) of the same molecule?
**A.** > 500 µM

**Q.** And the IC50 (Vero [5])?
**A.** 198 µM

**Q.** What about the IC50 (Vero [6]) of the same molecule?
**A.** > 100 µM

**Q.** And the inhibition at 100 µM (Human alphaherpesvirus 2)?
**A.** 19%

**Q.** Which EC50 [7] does the source give for `COc1ccc2c(c1)[C@@]1(C)CCC[C@@](C)(N)[C@@H]1CC2` here?
**A.** 1 µM

**Q.** What about the inhibition at 100 µM (Human alphaherpesvirus 2) of the same molecule?
**A.** 100%

**Q.** For `COc1ccc2c(c1)[C@@]1(C)CC[C@H](O)[C@@](C)(CO)[C@@H]1CC2`, which inhibition at 100 µM (Human alphaherpesvirus 2) is on record?
**A.** 10%

**Q.** For `C[C@@]1(CO)[C@@H](O)CC[C@]2(C)c3cc(O)ccc3CC[C@@H]12`, which inhibition at 100 µM (Human alphaherpesvirus 2) is on record?
**A.** 34%

**Q.** With `C[C@@]1(C(=O)O)CCC[C@]2(C)c3cc(O)c(C=O)cc3CC[C@@H]12` as the molecule, how does the EC50 [7] read?
**A.** 5 µM

**Q.** And the inhibition at 100 µM (Human alphaherpesvirus 2)?
**A.** 0%

**Q.** For `COc1cc2c(cc1CO)CC[C@H]1[C@](C)(CO)[C@@H](O)CC[C@]21C`, which IC50 (MRC5 [2]) is on record?
**A.** > 100 µM

**Q.** And the IC50 (MRC5 [3])?
**A.** > 100 µM

**Q.** And the IC50 (Vero [4])?
**A.** > 500 µM

**Q.** And the IC50 (Vero [5])?
**A.** > 100 µM

**Q.** What about the IC50 (Vero [6]) of the same molecule?
**A.** > 100 µM

**Q.** For `C[C@@]1(CO)[C@H](O)CC[C@@]2(C)[C@H]1CC[C@H]1C[C@@H]3C[C@@]12CC[C@]3(O)CO` [APHIDICOLIN], which EC50 (Nucleic Acid) is on record?
**A.** 5 µM
